Measurements: article PMC3361640 (Insect Biochemistry and Molecular Biology, 2012)
One block for each compound: values may come before it.

Key:
[1] = test system: Megacyllene caryae adults; conditions: adult M. caryae, field; ref Mitchell, 2012; cited from earlier work
McOr5 = McOr5 co-expressed with Orco; assay type: cell-based, Megacyllene caryae; conditions: McOr5, odorant at 30 µM applied 20 s
In short: (§1)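 Defolliculated Xenopus laevis oocytes (collagenase B, 2 h, room temperature) were co-injected with receptor and Orco (McOr1) cRNA and incubated 3–7 d. Two-electrode voltage clamp was run at −70 mV with 3 M KCl electrodes (0.2–2.0 MΩ) in ND96. Pheromone components and isomers, diluted in ND96, were applied at 30 µM for 20 s at 1.6 ml/min. Currents were filtered at 20 Hz and sampled at 100 Hz.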

AmOr11 = conditions: AmOr11, Xenopus assay; ref Wanner et al., 2007; cited from earlier work
McOr20 = McOr20 co-expressed with Orco; assay type: cell-based, Megacyllene caryae; conditions: for Current response of receptor in separate screen: McOr20, odorant at 100 µM, data not shown; for Current response of receptor in screen: McOr20, odorant at 30 µM applied 20 s
McOr3 = McOr3 co-expressed with Orco; assay type: cell-based, Megacyllene caryae; conditions: McOr3, odorant at 30 µM applied 20 s
In short: as §1

BmOr3 = conditions: ref Nakagawa et al., 2005; cited from earlier work
BmOr 1 = conditions: ref Nakagawa et al., 2005; cited from earlier work

SMILES: CC(C)=CCCC(C)=CC=O (mixture of isomers) [Citral, citral]
- Attraction of beetles [1]: attracts males and females in similar numbers

- Current response of receptor in screen (McOr5): sensitive
SMILES: OCCc1ccccc1 [2-phenylethanol]

SMILES: CC(=O)CCCCCC=CC(=O)O [9-oxo-2-decenoic acid]
- EC50 (AmOr11): 280 nM

- Current response of receptor in separate screen (McOr20): responded
SMILES: CCC[C@H](O)[C@@H](C)O [(2R,3S)-2,3-hexanediol]

- Current response of receptor in screen (McOr20): sensitive
SMILES: CCC[C@@H](O)[C@H](C)O [(2S,3R)-2,3-hexanediol]

- Current response of receptor in separate screen (McOr20): responded
SMILES: CCC[C@H](O)[C@H](C)O [(2S,3S)-2,3-hexanediol]

- Current response of receptor in screen (McOr20): sensitive
SMILES: CCC[C@@H](O)C(C)=O [(R)-3-hydroxyhexan-2-one]

SMILES: CC[C@H](C)CO [(S)-methylbutan-1-ol, (S)-2-methylbutan-1-ol]
- Current response of receptor in screen (McOr3): responded with high sensitivity

SMILES: CCC/C=C\C=C\CCCCCCCCC=O [bombykal]
- EC50 (BmOr3): 260 nM

SMILES: CCC/C=C\C=C\CCCCCCCCCO [bombykol]
- EC50 (BmOr 1): 1500 nM
